Assay results gathered from unrelated publications.
Read-out: cell growth or viability

Cc1cc(C)n(Cn2cnc3ccccc32)n1  IC50 (SH-SY5Y; MTT; 24 h): 82.7 µM
Cc1nc(NC(=O)N2CCC[C@H]2C(N)=O)sc1-c1ccnc(C(C)(C)C(F)(F)F)c1  EC50 (NCI-H596; ATP luminescence; 5 days): 0.492 µM
Cc1nc(Nc2ncc(C(=O)Nc3c(C)cccc3Cl)s2)cc(N2CC[C@H](O)C2)n1  inhibition (HuT78; ATP luminescence; 10 µM, 72 h): 7%
CN1CCN(c2ccc(Nc3c4ccccc4nc4ccccc34)cc2)CC1  IC50 (PLC-PRF-5; imaging; 72 h): 3.2 µM
c1ccc(Oc2ccc(Nc3c4c(nc5ccccc35)CCC4)cc2)cc1  IC50 (J774.1; resazurin; 72 h): 45.8 µM
CCOC(=O)c1cc(C)n(Cn2cnc3ccccc32)n1  IC50 (SH-SY5Y; MTT; 24 h): 121 µM
[Cl-].[Li+]  IC50 (CHO; MTT): > 10000 µM
CCOc1ccc(Nc2c3c(nc4ccccc24)CCC3)cc1  IC50 (J774.1; resazurin; 72 h): 33.2 µM
Cc1cnc(CNC(=O)c2c(=O)c3ccc(N4CCCN(C)CC4)nc3n3c2sc2ccccc23)cn1  IC50 (PLC-PRF-5; imaging; 72 h): 0.33 µM
OCn1ccnc1  IC50 (SH-SY5Y; MTT; 24 h): 6.97 µM
C[C@H](Nc1ccc2c(c1)OCCn1cc(N3C(=O)OC[C@H]3C(F)F)nc1-2)C(N)=O  EC50 (NCI-H596; ATP luminescence; 5 days): 0.0829 µM
